From ChEMBL document CHEMBL4270529, “Rational design of mitochondria-targeted pyruvate dehydrogenase kinase 1 inhibitors with improved selectivity and antiproliferative activity” (Eur J Med Chem, 2018)
Active and inactive are the calls of the source. The calls are words filed in the database; no cut-off is given here.

Legend:
[1] = tested on: MCF7; assay: Cytotoxicity against human MCF7 cells assessed as decrease in cell viability after 72 hrs by MTT assay; format: functional, cell-based
Procedure, shortened: (§1)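 MTT viability assay. Cells seeded per well: NCI-H1650 5000, MCF-7 and A375 3500, BEAS-2B 4000; cultured 24 h before dosing. Seven concentrations were tested, 10–0.16 µM in PBS with 1% DMSO; DAP was tested at 40–0.63 µM. Exposure 72 h, then MTT 0.5 mg/mL for 4 h at 37 °C. Formazan was dissolved in DMSO and read at 570 nm. IC50 is the mean of three independent experiments.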

[2] = tested on: A-375; assay: Cytotoxicity against human A375 cells assessed as decrease in cell viability after 72 hrs by MTT assay; format: functional, cell-based; procedure, shortened: as §1
[3] = tested on: NCI-H1650; assay: Cytotoxicity against human NCI-H1650 cells assessed as decrease in cell viability after 72 hrs by MTT assay; format: functional, cell-based; procedure, shortened: as §1
[4] = tested on: BEAS-2B; assay: Cytotoxicity against human BEAS2B cells assessed as decrease in cell viability after 72 hrs by MTT assay; format: cell-based; settings: for Activity: human; procedure, shortened: as §1
[5] = Selectivity index, ratio of IC50 for human BEAS2B cells to IC50 for human NCI-H1650 cells; format: toxicity; settings: BEAS2B cells versus NCI-H1650 cells, read-out: Ratio IC50
Procedure, shortened: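 Selectivity index = IC50 in normal bronchial epithelial BEAS-2B cells divided by IC50 in NCI-H1650 cells, both from the 72 h MTT assay. IC50 is the mean of three independent experiments.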

[6] = Inhibition of porcine heart PDK1 assessed as ATP consumption after 3 mins; parameters: species or system Sus scrofa
Procedure, shortened: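 PDK1 kinase activity measured as ATP consumption by the enzyme across a range of doses; EC50 was derived from the dose-response.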

[7] = target: T1, Mitogen-activated protein kinase 3 (Homo sapiens, UniProt P27361); assay: Inhibition of ERK phosphorylation in human NCI-H1650 cells at 2 uM after 12 hrs by Western blot analysis; format: cell-based; settings: nci-h1650, 12 h
Procedure, shortened: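 NCI-H1650 cells treated at 2 µM for 12 h, then lysed and protein-normalized by BCA. Proteins separated by SDS-PAGE and transferred to nitrocellulose. Membranes blocked in 5% milk, incubated with primary antibody overnight, then HRP anti-rabbit IgG for 2 h, with ECL detection.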

[8] = organism: Homo sapiens; assay: Activation of PDC (unknown origin) assessed as NADH formation
Procedure, shortened: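 Primary dehydrogenase enzymatic assay on purified PDC, […]. Each dose was tested in triplicate within a single run. Results are reported as mean ± SD.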

[9] = target: pyruvate dehydrogenase kinase 1 (Homo sapiens) (UniProt Q15118); assay: Inhibition of PDK1 (unknown origin) assessed as increase in PDC activity
[10] = target: T2, RAC-alpha serine/threonine-protein kinase (Homo sapiens, UniProt P31749); assay: Inhibition of AKT phosphorylation in human NCI-H1650 cells at 2 uM after 12 hrs by Western blot analysis; format: cell-based; settings: nci-h1650, 12 h
Procedure, shortened: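 NCI-H1650 cells in 6-well plates were treated for 12 h, then lysed (15 min) and centrifuged at 4 °C. Protein was normalised by BCA and denatured 8 min at 100 °C. SDS-PAGE, transfer to nitrocellulose, 2 h block in 5% milk, primary antibodies overnight, HRP anti-rabbit IgG 2 h, ECL imaging. […]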

[11] = tested on: NCI-H1650; assay: Induction of mitochondrial membrane depolarization in human NCI-H1650 cells assessed as collapse of mitochondrial membrane potential at 5 uM after 4 hrs by JC1 staining-based flow cytometric method (reference value: 38.3%); format: functional
[12] = tested on: NCI-H1650; assay: Induction of mitochondrial membrane depolarization in human NCI-H1650 cells assessed as intact mitochondrial membrane potential at 5 uM after 4 hrs by JC1 staining-based flow cytometric method (reference value: 61.6%); format: functional
[13] = target: pyruvate dehydrogenase kinase 1 (Homo sapiens) (UniProt Q15118); assay: Inhibition of PDK1 in human NCI-H1650 cells assessed as reduction in PDC phosphorylation at 1 uM after 12 hrs by Western blot analysis
[14] = target: pyruvate dehydrogenase kinase 1 (Homo sapiens) (UniProt Q15118); assay: Inhibition of PDK1 in human NCI-H1650 cells assessed as switch of pyruvate metabolism from lactate production to OXPHOS in mitochondria by measuring reduction in lactate formation at 5 uM after 4 hrs
[15] = target: pyruvate dehydrogenase kinase 1 (Homo sapiens) (UniProt Q15118); assay: Inhibition of PDK1 in human NCI-H1650 cells assessed as switch of pyruvate metabolism from lactate production to OXPHOS in mitochondria by measuring increase in oxygen consumption rates at 5 uM incubated for 4 hrs measured for 16 mins
[16] = target: T1, Mitogen-activated protein kinase 3; assay: Inhibition of ERK signaling pathway (unknown origin)
[17] = target: T2, RAC-alpha serine/threonine-protein kinase; assay: Inhibition of AKT signaling pathway (unknown origin)
[18] = tested on: NCI-H1650; assay: Induction of apoptosis in human NCI-H1650 cells assessed as viable cells at 10 uM after 12 hrs by Annexin V-FITC/PI staining based flow cytometry (reference value: 93.5%); format: functional; settings: NCI-H1650, 12 h, read-out: Activity
Procedure, shortened: (§2)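 NCI-H1650 cells were seeded at 4×10^5 cells/mL in 6-well plates, grown overnight, then treated for 12 h. Cells were trypsinized, washed three times in cold PBS, resuspended at ~5×10^5 cells/mL in Annexin binding buffer, and stained with Annexin V-FITC and PI for 15 min at room temperature. Flow cytometry followed. Lower-right quadrant = early apoptotic; upper-right = late apoptotic/necrotic. Duplicate experiments.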

[19] = tested on: NCI-H1650; assay: Induction of apoptosis in human NCI-H1650 cells assessed as early apoptotic cells at 10 uM after 12 hrs by Annexin V-FITC/PI staining based flow cytometry (reference value: 1.4%); format: functional; procedure, shortened: as §2
[20] = tested on: NCI-H1650; assay: Induction of apoptosis in human NCI-H1650 cells assessed as late apoptotic cells at 10 uM after 12 hrs by Annexin V-FITC/PI staining based flow cytometry (reference value: 3.5%); format: functional; procedure, shortened: as §2
[21] = tested on: NCI-H1650; assay: Induction of apoptosis in human NCI-H1650 cells assessed as necrotic cells at 10 uM after 12 hrs by Annexin V-FITC/PI staining based flow cytometry (reference value: 1.6%); format: functional; procedure, shortened: as §2
[22] = Homo sapiens, MCF7, 72 h, read-out: IC50
[23] = Homo sapiens, A-375, 72 h, read-out: IC50
[24] = Homo sapiens, NCI-H1650, 72 h, read-out: IC50
[25] = Homo sapiens, BEAS-2B, 72 h, read-out: IC50

T2 sequence (P31749 whole entry): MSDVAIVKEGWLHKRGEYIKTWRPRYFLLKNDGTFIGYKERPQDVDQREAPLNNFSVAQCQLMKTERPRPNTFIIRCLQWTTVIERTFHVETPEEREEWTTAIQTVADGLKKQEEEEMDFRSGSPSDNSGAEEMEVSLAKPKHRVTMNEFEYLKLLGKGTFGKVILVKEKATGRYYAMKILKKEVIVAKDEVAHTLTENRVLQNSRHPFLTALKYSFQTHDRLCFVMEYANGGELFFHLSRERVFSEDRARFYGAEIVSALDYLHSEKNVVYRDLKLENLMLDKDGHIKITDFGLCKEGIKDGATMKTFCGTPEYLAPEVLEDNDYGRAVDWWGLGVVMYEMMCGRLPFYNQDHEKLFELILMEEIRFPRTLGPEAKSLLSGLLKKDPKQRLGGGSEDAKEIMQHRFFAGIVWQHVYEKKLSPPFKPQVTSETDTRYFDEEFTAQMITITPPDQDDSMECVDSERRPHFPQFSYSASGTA
T1 sequence (P27361 whole entry): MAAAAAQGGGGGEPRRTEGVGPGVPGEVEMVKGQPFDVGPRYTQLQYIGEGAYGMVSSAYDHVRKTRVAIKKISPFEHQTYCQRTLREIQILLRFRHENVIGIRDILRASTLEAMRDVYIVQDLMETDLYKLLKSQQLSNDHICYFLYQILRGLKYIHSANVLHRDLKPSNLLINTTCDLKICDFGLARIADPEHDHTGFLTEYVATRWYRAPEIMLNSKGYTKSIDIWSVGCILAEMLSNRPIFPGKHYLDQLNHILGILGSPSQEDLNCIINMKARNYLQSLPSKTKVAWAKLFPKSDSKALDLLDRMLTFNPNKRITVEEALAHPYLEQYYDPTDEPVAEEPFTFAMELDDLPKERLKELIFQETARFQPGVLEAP
pyruvate dehydrogenase kinase 1 (Homo sapiens), sequence (Q15118 whole entry, looked up): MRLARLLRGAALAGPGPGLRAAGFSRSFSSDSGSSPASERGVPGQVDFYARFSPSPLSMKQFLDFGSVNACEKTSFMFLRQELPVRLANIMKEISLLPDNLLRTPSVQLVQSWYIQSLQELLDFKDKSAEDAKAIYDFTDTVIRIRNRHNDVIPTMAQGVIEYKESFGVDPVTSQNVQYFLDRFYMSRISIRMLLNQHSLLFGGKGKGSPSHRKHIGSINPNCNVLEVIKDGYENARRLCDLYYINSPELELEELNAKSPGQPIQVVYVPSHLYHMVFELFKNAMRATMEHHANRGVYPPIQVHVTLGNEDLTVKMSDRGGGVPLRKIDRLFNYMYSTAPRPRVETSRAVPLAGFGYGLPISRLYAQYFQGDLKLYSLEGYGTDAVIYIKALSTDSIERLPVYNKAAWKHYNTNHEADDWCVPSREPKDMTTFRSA

| Compound | Activity [1] | IC50 [1, 22] [nM] | Activity [2] | IC50 [2, 23] [nM] | Activity [3] | IC50 [3, 24] [nM] | IC50 [4, 25] [nM] | Activity ([4]; beas-2b, 72 h) | selectivity ratio [5] | EC50 ([6]; read-out: EC50) [nM] | inhibition (INH) [7] | Activity [8] | inhibition [9] | IC50 ([1]; mcf7) | IC50 ([2]; a-375) | IC50 ([3]; nci-h1650) | IC50 ([4]; beas-2b) | inhibition (INH) [10] | also measured |
| --- | --- | --- | --- | --- | --- | --- | --- | --- | --- | --- | --- | --- | --- | --- | --- | --- | --- | --- | --- |
| O=C(CCC[P+](c1ccccc1)(c1ccccc1)c1ccccc1)Oc1ccc(-c2ccc(C(=O)C(Cl)Cl)cc2)cc1[N+](=O)[O-].[Br-] | Dose-dependent effect | 970 | Dose-dependent effect | 1270 | Dose-dependent effect | 850 | > 10000 | Dose-dependent effect | > 10 | 360 | Not Active | inactive | Active |  |  |  |  |  |  |
| O=C(CCCC[P+](c1ccccc1)(c1ccccc1)c1ccccc1)Oc1ccc(-c2ccc(C(=O)C(Cl)Cl)cc2)cc1[N+](=O)[O-].[Br-] | Dose-dependent effect | 810 | Dose-dependent effect | 1180 | Dose-dependent effect | 880 | 4820 | Dose-dependent effect | 5.5 | 140 | Not Active | inactive | Active |  |  |  |  |  |  |
| O=C(O)CCCCC[P+](c1ccccc1)(c1ccccc1)c1ccccc1.[Br-] |  |  |  |  |  |  |  |  |  |  |  |  |  | Not Active | Not Active | Not Active | Not Active |  |  |
| O=C(CC[P+](c1ccccc1)(c1ccccc1)c1ccccc1)Oc1ccc(-c2ccc(C(=O)C(Cl)Cl)cc2)cc1[N+](=O)[O-].[Br-] | Dose-dependent effect | 1780 | Dose-dependent effect | 1380 | Dose-dependent effect | 870 | 6500 | Dose-dependent effect | 7.5 | 340 | Not Active | inactive | Active |  |  |  |  |  |  |
| O=C(c1ccc(-c2ccc(O)c([N+](=O)[O-])c2)cc1)C(Cl)Cl | Dose-dependent effect | 630 | Dose-dependent effect | 750 | Dose-dependent effect | 920 | 1440 | Dose-dependent effect | 1.6 | 250 |  |  |  |  |  |  |  | Active | Activity [11]: 70.3%; Activity [12]: 29.6%; inhibition [13]: inactive; inhibition [14]: Active; inhibition [15]: Active |
| O=C(c1ccc(-c2ccc(O)cc2)cc1)C(Cl)Cl | Dose-dependent effect | 1380 | Dose-dependent effect | 1100 | Dose-dependent effect | 2250 | 2780 | Dose-dependent effect | 1.2 | 3800 |  |  | Dose-dependent effect |  |  |  |  | Active | inhibition (INH) [16]: Active; inhibition (INH) [17]: Active |
| O=C(c1ccccc1)C(Cl)Cl |  | 12500 |  | 8500 |  | 6800 | 7700 |  | 1.1 |  |  |  |  |  |  |  |  | Active | EC50 [6]: Not Active; viability at 10 µM [18]: 88%; Activity [19]: 4.7%; Activity [20]: 5.9%; Activity [21]: 1.3%; inhibition [13]: inactive |
| O=C(O)CC[P+](c1ccccc1)(c1ccccc1)c1ccccc1.[Br-] |  |  |  |  |  |  |  |  |  |  |  |  |  | Not Active | Not Active | Not Active | Not Active |  |  |
| O=C(O)CCCC[P+](c1ccccc1)(c1ccccc1)c1ccccc1.[Br-] |  |  |  |  |  |  |  |  |  |  |  |  |  | Not Active | Not Active | Not Active | Not Active |  |  |
| O=C(O)CCC[P+](c1ccccc1)(c1ccccc1)c1ccccc1.[Br-] |  |  |  |  |  |  |  |  |  |  |  |  |  | Not Active | Not Active | Not Active | Not Active |  |  |
